“Also recorded” adds a separate entry of the source.
Tests used:
Assay type in all cases: cell-based
human HEp2 cells [1] = test: Dark cytotoxicity; details: read-out: Dark toxicity IC50, in the dark, up to 200 μM, incubated overnight
Summary of the method: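 HEp2 cells kept in 50:50 DMEM:AMEM with 5% FBS and 1% penicillin/streptomycin, seeded at 7500 per well and grown 48 h. Dosed at 0, 6.25, 12.5, 25, 50, 100 and 200 μM final, diluted from DMSO stock, overnight at 37°C, 5% CO₂. Washed with PBS, then 20% CellTiter Blue medium for 4 h, read at 570/615 nm. Untreated set to 100%, 0.2% saponin to 0%.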

human HEp2 cells [2] = test: Phototoxicity; details: for IC50: read-out: Phototoxicity IC50, 1.5 J/cm^2 light dose, up to 100 μM
Summary of the method: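 HEp2 cells were grown in 50:50 DMEM:AMEM with 5% FBS and 1% penicillin/streptomycin, plated at 7500 cells/well and grown 48 h. Cells were loaded 24 h with test compound at 0–100 μM (from 32 mM DMSO stock), washed with PBS and given fresh medium. They were irradiated 20 min with a 600 W water-filtered halogen lamp (~1.5 J/cm²) and incubated 24 h. Viability was read with 20% CellTiter Blue (4 h, 570/615 nm), normalized to untreated (100%) and 0.2% saponin (0%).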

human HEp2 cells [3] = test: Time-dependent cellular uptake; details: for Cellular uptake at 24 h: 10 μM compound; for Cellular uptake (in words): 0-24 h
Summary of the method: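 HEp2 cells, cultured and plated as for cytotoxicity, were exposed to 10 μM test compound for 0, 1, 2, 4, 8 and 24 h. Cells were PBS-washed and lysed in 0.25% Triton X-100/PBS, and fluorescence was read at 485/590 nm against a compound standard curve (0.3125–10 μM). Cell number was measured by CyQuant against a 10⁴–10⁵ cell standard curve. Uptake was expressed as nM compound per cell.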

Cellular uptake at 24 h (human HEp2 cells [3])	Time at which uptake plateau was reached (human HEp2 cells [3]; 10 μM)	Compound	IC50 (human HEp2 cells [1])	Phototoxicity (in words) (human HEp2 cells [2]; light irradiation 1.5 J/cm^2, up to 100 μM)	IC50 (human HEp2 cells [2])	Cellular uptake (in words) (human HEp2 cells [3]; 10 μM)
0.12±0.01 nM/cell	–	8-(4-Cyanophenyl)-3,5-di(4-methoxyphenyl)-2,6-dithienyl-BODIPY [BODIPY 7]	> 200 µM	–	> 100 µM	–
0.51±0.01 nM/cell	–	COc1ccc(C2=[N+]3C(=C(c4ccc(C#N)cc4)c4cc(Cl)c(-c5ccc(OC)cc5)n4[B-]3(F)F)C=C2Cl)cc1 [BODIPY 6b, 8-(4-Cyanophenyl)-3,5-di(4-methoxyphenyl)-2,6-dichloro-BODIPY]	> 200 µM	–	> 100 µM	higher cellular uptake; also recorded: highest cellular uptake
0.79±0.13 nM/cell	8 h	COc1ccc(C2=CC3=C(c4ccc(C#N)cc4)c4cc(-c5ccc(C#N)cc5)c(-c5ccc(OC)cc5)n4[B-](F)(F)[N+]3=C2c2ccc(OC)cc2)cc1 [BODIPY 8, 8-(4-Cyanophenyl)-3,5-di(4-methoxyphenyl)-2-(4-methoxyphenyl)-6-(4-cyanophenyl)-BODIPY]	> 200 µM	–	> 100 µM	higher cellular uptake; also recorded: highest cellular uptake

Further lines, the compound ahead of its results:

Compound	Cellular uptake at 24 h (human HEp2 cells [3])	Time at which uptake plateau was reached (human HEp2 cells [3]; 10 μM)	IC50 (human HEp2 cells [1])	Phototoxicity (in words) (human HEp2 cells [2]; light irradiation 1.5 J/cm^2, up to 100 μM)	IC50 (human HEp2 cells [2])	Cellular uptake (in words) (human HEp2 cells [3]; 10 μM)
2,3,5,6,8-Pentaphenyl-BODIPY [BODIPY 4]	0.058±0.028 nM/cell	–	> 200 µM	slight phototoxicity	> 100 µM	very low uptake; also recorded: accumulated the least
3,5,8-Triphenyl-2,6-dichloro-BODIPY [BODIPY 2]	1.2±0.10 nM/cell	–	> 200 µM	–	> 100 µM	taken-up faster and more efficiently at all times investigated; also recorded: accumulated the most within cells after 24 hours
3,5,8-Triphenyl-2,6-dithienyl-BODIPY [BODIPY 3]	0.14±0.01 nM/cell	–	> 200 µM	–	> 100 µM	very low uptake
8-(4-Benzyloxycarbonylphenyl)-3,5-di(4-methoxyphenyl)-2,6-dichloro-BODIPY [BODIPY 6a]	0.14±0.01 nM/cell	–	> 200 µM	–	> 100 µM	–

Reference: article PMC5510570 (The Journal of organic chemistry, 2017)
